ChEMBL document CHEMBL1177835, “A note to the biological activity of benzoxazine derivatives containing the thioxo group” (Eur J Med Chem, 2010)
Converted amounts (≈) assume the structure as drawn.

Key:
[1] = system: Mycobacterium avium; experiment: Antimycobacterial activity against Mycobacterium avium CNCTC My 330/88 after 21 days by microdilution method; type: functional; details: CNCTC My 330/88, 504 h
Summary of the method: (§1)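 MIC determined by a dilution micromethod. Strains came from the Czech National Collection of Type Cultures, Prague. Compounds were added to the medium as DMSO solutions. Each inoculum was also plated in parallel on Löwenstein–Jensen medium to check its sterility and growth. The M. avium strain is identical with ATCC 25291 and resistant to INH.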

[2] = system: Mycobacterium avium; experiment: Antimycobacterial activity against Mycobacterium avium CNCTC My 330/88 after 14 days by microdilution method; type: functional; details: CNCTC My 330/88, 336 h; summary of the method: as §1
[3] = system: Mycobacterium kansasii; experiment: Antimycobacterial activity against Mycobacterium kansasii 6509/96 after 21 days by microdilution method; type: functional; details: 6509/96, 504 h
Summary of the method: (§2)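 Dilution micromethod for MIC; compounds added to medium as DMSO solutions. Each strain also inoculated onto Löwenstein–Jensen medium to control inoculum sterility and growth. Strain 6509/96 is a clinical isolate; CNCTC strains from the Czech national type culture collection.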

[4] = system: HeLa; experiment: Cytotoxicity against human HeLa cells after 72 hrs by using methylene blue staining; type: functional, cell-based
Summary of the method: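 HeLa cells in RPMI 1640 with supplements, preincubated 48 h without compound. Compound dilutions were then applied to subconfluent monolayers for 72 h at 37 °C, 5% CO2. Cells were glutaraldehyde-fixed, stained with 0.05% methylene blue, eluted with 0.33 N HCl and read at OD 660 nm. CC50 taken at 50% intersection versus negative control.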

[5] = system: Mycobacterium kansasii; experiment: Antimycobacterial activity against Mycobacterium kansasii 6509/96 after 14 days by microdilution method; type: functional; details: 6509/96, 336 h; summary of the method: as §2
[6] = system: HUVEC; experiment: Antiproliferative activity against HUVEC after 72 hrs by using methylene blue staining; type: cell-based; details: human
Summary of the method: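 HUVEC in culture medium with ultraglutamine, gentamicin, 10% heat-inactivated FBS, 37 °C. Harvested in log phase by trypsinization; about 10,000 cells/well. Compounds in DMSO, diluted in DMEM, incubated 72 h at 37 °C, 5% CO2. Cells then glutaraldehyde-fixed, stained with 0.05% methylene blue for 15 min, eluted with 0.33 N HCl, OD 660 nm. GI50 taken at 50% intersection versus untreated control.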

[7] = system: Mycobacterium kansasii; experiment: Antimycobacterial activity against Mycobacterium kansasii CNCTC My 235/80 after 14 days by microdilution method; type: functional; details: CNCTC My 235/80, 336 h; summary of the method: as §2
[8] = system: Mycobacterium tuberculosis; experiment: Antimycobacterial activity against Mycobacterium tuberculosis CNCTC My 331/88 after 14 days by microdilution method; type: functional; details: CNCTC My 331/88, 336 h; summary of the method: as §1
[9] = system: Mycobacterium kansasii; experiment: Antimycobacterial activity against Mycobacterium kansasii CNCTC My 235/80 after 21 days by microdilution method; type: functional; details: CNCTC My 235/80, 504 h; summary of the method: as §2
[10] = system: K562; experiment: Antiproliferative activity against human K562 cells after 72 hrs by celltiter-blue assay; type: functional, cell-based
Summary of the method: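 K-562 grown in RPMI 1640 with ultraglutamine, gentamicin, 10% heat-inactivated FBS at 37 °C; about 10,000 cells/well. Compounds dissolved in DMSO and diluted in DMEM, incubated 72 h at 37 °C, 5% CO2. Viability read by CellTiter-Blue resazurin reduction. GI50 taken where the dose-response curve crosses 50% of untreated control.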

[11] = system: Mycobacterium tuberculosis; experiment: Antimycobacterial activity against Mycobacterium tuberculosis CNCTC My 331/88 after 21 days by microdilution method; type: functional; details: CNCTC My 331/88, 504 h; summary of the method: as §1

| Structure (SMILES) | MIC [1] | MIC [2] | MIC [3] | Activity [4] | MIC [5] | Activity [6] | MIC [7] | MIC [8] | MIC [9] | Activity [10] | MIC [11] |
| --- | --- | --- | --- | --- | --- | --- | --- | --- | --- | --- | --- |
| O=c1oc2ccc(Cl)cc2c(=S)n1Cc1ccc(F)cc1 | 4 µM (≈ 1.29 µg/mL) | 4 µM (≈ 1.29 µg/mL) | 4 µM (≈ 1.29 µg/mL) | Toxic | 4 µM (≈ 1.29 µg/mL) | Toxic | 4 µM (≈ 1.29 µg/mL) | 1 µM (≈ 0.322 µg/mL) | 8 µM (≈ 2.57 µg/mL) | Toxic | 1 µM (≈ 0.322 µg/mL) |
| O=c1oc2ccccc2c(=O)n1Cc1ccccc1 | 62.5 µM (≈ 15.8 µg/mL) | 32 µM (≈ 8.1 µg/mL) | 62.5 µM (≈ 15.8 µg/mL) | Toxic | 62.5 µM (≈ 15.8 µg/mL) | Toxic | 62.5 µM (≈ 15.8 µg/mL) | 32 µM (≈ 8.1 µg/mL) | 62.5 µM (≈ 15.8 µg/mL) | Toxic | 32 µM (≈ 8.1 µg/mL) |
| O=c1oc2ccc(Cl)cc2c(=S)n1Cc1ccccc1 | 8 µM (≈ 2.43 µg/mL) | 4 µM (≈ 1.22 µg/mL) | 4 µM (≈ 1.22 µg/mL) | Toxic | 4 µM (≈ 1.22 µg/mL) | Toxic | 8 µM (≈ 2.43 µg/mL) | 1 µM (≈ 0.304 µg/mL) | 8 µM (≈ 2.43 µg/mL) | Toxic | 2 µM (≈ 0.608 µg/mL) |
| O=c1oc2ccc(Cl)cc2c(=O)n1Cc1ccccc1 | 62.5 µM (≈ 18 µg/mL) | 32 µM (≈ 9.21 µg/mL) | 125 µM (≈ 36 µg/mL) | Toxic | 125 µM (≈ 36 µg/mL) | Toxic | 32 µM (≈ 9.21 µg/mL) | 62.5 µM (≈ 18 µg/mL) | 62.5 µM (≈ 18 µg/mL) | Toxic | 125 µM (≈ 36 µg/mL) |
